# Screens from PubChem.
# Sampled rows, rich in hits. Any-hit rate of the full collection: about 5.1%.
# APP 5'UTR act: activates APP 5'UTR luciferase reporter | SH-SY5Y APP 5'UTR luciferase reporter, luminescence; zero percent = DMSO vehicle wells | activation, % at 2 µM | hit rate 1% among 190,000 | AID 1276;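 active = activation above a set limit, based on mean plus 3 SD of controls, cut at about 140% in these data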
# STAT3 inh: inhibitors of IL-6 induced STAT3 signaling. U3A cells, IL-6 STAT3-luciferase reporter, luminescence; host cell line lacks STAT1. inhibition, % at 5.5 µM. hit rate 0.89% among 190,000. AID 862;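 active = inhibition above the mean inhibition across all screened compounds plus 3 SD, cut at about 44% in these data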
# STAT3 activator: increases IL-6 driven STAT3 reporter signal; U3A cells, IL-6 STAT3-luciferase reporter, luminescence; 100% = signal with IL-6 EC80 alone; activation (% of control), % at 5.6 µM; hit rate 0.91% among 190,000;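 active = activation above the screen-wide mean of compound activation plus 3 SD, cut at about 130% in these data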
#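 Material: STAT3-luciferase reporter U3A cells; Probe or stimulus: IL-6 (33 ng/mL); Incubation: compound pre-incubation 1 h before IL-6, then 6 h stimulation at 37 °C; Technique: luminescence from STAT3-driven luciferase reporter; Evaluation: % activation versus median of IL-6-stimulated wells; Controls: IL-6-only high control.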
# STAT1 act: STAT1 signaling activation | hit rate 2.6% among 200,000 | NIH 3T3 STAT1-luciferase reporter, IFN-gamma, luminescence; 100% = IFN-gamma alone, no compound | activation (% of control), % at 5.5 µM;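 active = activation above the screen-wide mean activation plus 3 SD, cut at about 130% in these data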
# NF-kB neuron act: compounds increasing NF-kB expression in human neuronal cells | NF-kB reporter expression; stronger effect = higher value | fold change at 12.5 µM | hit rate 1.6% among 190,000; in the data active = fold change above about 3.3
# STAT1 blocker: STAT1 signaling inhibition; hit rate 0.35% among 200,000; inhibition, % at 5.5 µM; NIH 3T3 STAT1-luciferase reporter, IFN-gamma, luminescence;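 active = inhibition above a set limit, the mean inhibition across all tested compounds plus 3 SD, cut at about 34% in these data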
# Hits are given with their value; . = inactive; / = no result given.
SMILES,APP 5'UTR act,STAT3 inh,STAT3 activator,STAT1 act,NF-kB neuron act,STAT1 blocker
Cc1cccc(C(=O)Oc2ccccc2/C=N/Nc2ccc([N+](=O)[O-])cc2)c1,.,.,.,.,.,.
NC(=O)c1ccc(N2CCCCC2)c(N2C(=O)C3C4C=CC(C4)C3C2=O)c1 (centres undefined),.,.,.,.,.,.
O=C(Nc1nccs1)Oc1ccccc1,.,.,.,.,.,.
Cc1cccc(NC(=O)c2cc(=O)c3ccccc3o2)n1,.,.,.,134,.,.
COc1ccccc1-c1nnc(SCC(=O)NCc2ccco2)n1N,.,.,.,.,.,.
COC(=O)CSc1nnc(-c2ccoc2C)n1-c1ccc(OC)cc1,.,.,.,.,.,.
O=C(N/C(=C/c1ccccc1)C(=O)N1CCOCC1)c1ccc([N+](=O)[O-])cc1,.,.,.,.,.,.
Cc1ccc(CSC(Nc2ccc(F)cc2)=C(C#N)C#N)cc1,.,.,.,.,.,.
COc1ccc(NC(=O)CSc2ncnc3c2cnn3CCc2ccccc2)cc1,.,46,.,.,.,.
Cn1c(SCC(=O)NCc2ccc3c(c2)OCO3)nc2scc(-c3cccs3)c2c1=O,.,.,.,.,.,.
O=C(Nc1cccc(-c2nc3ccccc3s2)c1)c1cc(=O)c2ccccc2o1,.,.,.,.,.,.
CCOC(=O)Cc1csc(NC(=O)CCN2C(=O)c3ccccc3C2=O)n1,.,.,.,.,.,.
CN(C)CCNC(=O)/C=C/c1cn(-c2ccccc2)nc1-c1cc2ccccc2oc1=O,.,.,.,.,.,.
CC(C)(C)S(=O)(=O)c1cnc2c(-c3ccc(Cl)cc3)cnn2c1N,.,.,.,.,.,.
COc1ccc(Nc2ccc(S(=O)(=O)N3CCCCC3)cc2[N+](=O)[O-])cc1,.,.,.,.,.,.
O=C(/C=C/c1ccccc1)c1ccc2c(c1)OCCCCO2,147,.,.,140,.,.
CCOC(=O)C1=C(O)c2ccccc2C(=O)/C1=C\c1ccc(C)cc1,.,.,134,.,.,.
Cc1ccc(-c2ccnc(-c3ccc(O)cc3)n2)cc1,.,.,.,142,.,.
CCCCSc1ccc2nc(-c3ccc(C#N)cc3)cn2c1,.,.,.,130.9,.,.
COc1ccc(C(=O)CSc2ccc(-c3ccco3)nn2)cc1,.,.,.,.,.,.
Cc1c(C(=O)N2CCC(C)CC2)cccc1[N+](=O)[O-],.,.,.,.,.,.
Cc1cccc(NC(=O)c2cnc3sccn3c2=O)c1,166.9,/,/,.,5.54,.
O=C(c1cnc2n(c1=O)CCS2)N1CCc2ccccc21,.,.,.,.,.,.
Cc1ccc(C2=Nc3ccccc3N=C(C(Cl)Cl)C2)cc1,.,.,.,.,3.99,.
O=C(c1ccccc1)c1nn(-c2ccc(Cl)cc2)c(=O)cc1C(F)(F)F,.,.,134,.,.,.
SMILES,APP 5'UTR act,STAT3 inh,STAT3 activator,STAT1 act,NF-kB neuron act,STAT1 blocker
COc1cc(NC(=O)CC(C)C)ccc1NC(=O)c1ccco1,.,.,.,141,/,.
Cc1nnc(SCC(=O)c2cc(C)n(C3CC3)c2C)s1,.,.,.,136,.,.
COc1ccccc1NC(=O)Nc1cc(F)ccc1F,.,.,.,.,.,.
COc1cccc(S(=O)(=O)Nc2ccc(C(=O)Nc3ccncc3)cc2)c1,.,.,.,.,.,.
CN=C1S/C(=C\c2cn(CC(=O)OC)c3ccccc23)C(=O)N1C,.,.,135,.,.,.
O=[N+]([O-])c1cccc(-c2nc(-c3ccccc3)no2)c1,.,.,140,138,3.8,.
Cn1c(=O)c(C(=O)CSc2ccccc2)c(N)n(Cc2ccccc2)c1=O,.,.,.,.,.,.
CCn1nnc(NC(=O)c2ccc(C(C)(C)C)cc2)n1,.,.,.,.,3.7,.
CC(C)=CC(=O)Nc1ccc(OCc2ccccc2)cc1,.,.,.,.,.,.
O=C(NCCOc1ccccc1F)c1cc(F)c(F)cc1Cl,.,.,.,134,.,.
CCCCOc1ccc(C(=O)NCCc2cccs2)cc1,.,.,.,134,.,.
COc1ccc(-c2nnc(SCC(=O)c3ccc[nH]3)o2)cc1,.,.,.,.,4.7,.
O=[N+]([O-])c1ccccc1/C=N/NC1=NCCCCC1,.,.,.,133,.,.
